Eight molecules from ChEMBL document CHEMBL3286193, “Discovery of a series of 2,5-diaminopyrimidine covalent irreversible inhibitors of Bruton's tyrosine kinase with in vivo antitumor activity” (J Med Chem, 2014) can be followed below.

Converted amounts (≈) assume the structure as drawn. The source made the active and inactive calls. The calls are words filed in the database; no cut-off is given here.

Series [1] deals with T1, Tyrosine-protein kinase BTK (Homo sapiens, UniProt Q06187). Briefly: Irreversible inhibition of Btk phosphorylation at Tyr551 in human Ramos cells at 1 uM incubated for 1 hr followed by compound washout with fresh media measured after 2 hrs by Western blot analysis. It counts as cell-based. Put shortly: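 Ramos cells (5 × 10⁵) seeded overnight, treated with compound 1 h, then washed out with fresh media for 2 h. Cells stimulated with goat anti-human IgM for 3−5 min, lysed by boiling in SDS buffer, and Btk Tyr551 phosphorylation assessed by Western blot.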
A general note: A western blot detects proteins with antibodies after separation by electrophoresis.

Series [2] deals with T1, Tyrosine-protein kinase BTK. Briefly: Inhibition of Btk (unknown origin) after 1 hr by HTRF assay. Put shortly:
(§1)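 Recombinant kinases tested by HTRF KinEase protocol. Enzyme preincubated with inhibitor for a fixed 10 min. IC50 values are means of duplicates.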
Background: TR-FRET usually uses a lanthanide donor and a delayed reading to cut background.

For series [3], the target named is Receptor tyrosine-protein kinase erbB-2 (Homo sapiens, UniProt P04626). Briefly: Inhibition of HER2 (unknown origin) after 1 hr by HTRF assay. Put shortly: as §1
Series [4] addresses Tyrosine-protein kinase Blk (Homo sapiens, UniProt P51451). Briefly: Inhibition of Blk (unknown origin) after 1 hr by HTRF assay. Put shortly: as §1
Series [5] concerns the target T2, Epidermal growth factor receptor (Homo sapiens, UniProt P00533). Briefly: Inhibition of EGFR (unknown origin) after 1 hr by HTRF assay. Put shortly: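 Commercial recombinant kinase, assayed in the HTRF KinEase format following the kit protocol. Enzyme and inhibitor were preincubated for a fixed 10 min before the reaction.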
Series [6] addresses Receptor tyrosine-protein kinase erbB-4 (Homo sapiens, UniProt Q15303). Briefly: Inhibition of HER4 (unknown origin) after 1 hr by HTRF assay. The essentials: as §1
In series [7] the target is Tyrosine-protein kinase ITK/TSK (Homo sapiens, UniProt Q08881). Briefly: Inhibition of Itk (unknown origin) after 1 hr by HTRF assay. The essentials: as §1
The target of series [8] is Tyrosine-protein kinase JAK3 (Homo sapiens, UniProt P52333). Briefly: Inhibition of Jak3 (unknown origin) after 1 hr by HTRF assay. Put shortly:
as §1

For series [9], the target named is Tyrosine-protein kinase TXK (Homo sapiens, UniProt P42681). Briefly: Inhibition of Rlk (unknown origin) after 1 hr by HTRF assay. The essentials:
as §1

Series [10] has as its target Tyrosine-protein kinase Tec (Homo sapiens, UniProt P42680). Briefly: Inhibition of Tec (unknown origin) after 1 hr by HTRF assay. The essentials:
as §1

Series [11] concerns the target T1, Tyrosine-protein kinase BTK. Briefly: Binding affinity to Btk kinase domain (387 to 659) (unknown origin) assessed as compound-protein covalent adduct formation at 1:3 protein to compound molar ratio at 4 degC after 1 hr by LC-MS analysis. Put shortly: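 Btk kinase domain (residues 387−659, MW 32136) incubated with 3 equiv of compound at 4 °C for 1 h. Mass spectrometry of the intact protein checked for mass peak shift consistent with 1-to-1 protein−compound adducts.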

The target is the same in series [12]. Briefly: Inhibition of Btk phosphorylation at Tyr551 in human Ramos cells after 1 hr by Western blot analysis. It counts as cell-based.
Series [13] shares this target. Briefly: Inhibition of Btk in human Ramos cells assessed as inhibition of PLC-gamma2 phosphorylation at Tyr1217 after 1 hr by Western blot analysis. It counts as cell-based.
Series [14] can be described thus: Cytotoxicity against human DOHH2 cells assessed as growth inhibition after 72 hrs by CellTiter-Glo luminescent cell viability assay. The class given is functional, DOHH-2. The essentials:
(§2)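 Lymphoma cells seeded at 5000 cells/well, incubated 24 h, then exposed to compounds for 72 h. Viability read by CellTiter-Glo luminescence. GI50 from dose−response curves, mean of two or three independent experiments in triplicate.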
Background: In ATP-based viability assays light output follows the ATP content of the culture.

The nature of series [15]: Cytotoxicity against human Pfeiffer cells assessed as growth inhibition after 72 hrs by CellTiter-Glo luminescent cell viability assay. It counts as functional. The essentials:
as §2

Series [16] can be described thus: Cytotoxicity against human SU-DHL6 cells assessed as growth inhibition after 72 hrs by CellTiter-Glo luminescent cell viability assay. It counts as functional, SU-DHL-6. Put shortly:
as §2

The subject of a further series is WSU-NHL. Briefly: Cytotoxicity against human WSU-NHL cells assessed as growth inhibition after 72 hrs by CellTiter-Glo luminescent cell viability assay. It counts as functional. Put shortly: as §2
A short description of series [17]: Solubility of the compound in FaSSIF. It counts as ADME.
The nature of series [18]: Stability of the compound in FaSSIF assessed as compound remaining at 1 uM measured at 24 hrs by LC-MS analysis. It counts as ADME. Conditions: read-out: Stability. Put shortly: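 Compound solutions in FaSSIF shaken at 350 rpm at 37 °C. Samples taken at 2, 6, 10 and 24 h and quantified by LC−MS as % remaining.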
Series [19] can be described thus: Half life in mouse liver microsomes by LC-MS/MS analysis. The class given is ADME. The essentials: (§3)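 Liver microsomes incubated with compound and NADPH at 37 °C. Samples taken at several time points, centrifuged, and supernatants analyzed by LC−MS/MS. t1/2 and CL calculated by first-order kinetics. Testosterone, propranolol and clozapine served as positive controls.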

Series [20] in a line: Clearance in mouse liver microsomes by LC-MS/MS analysis. It counts as ADME. Conditions: read-out: CLH. The essentials:
as §3

Series [21] can be described thus: Half life in ICR mouse at 1 mg/kg, iv by LC-MS analysis. The class given is ADME, organism-based. Set-up: dose 1 mg/kg, route intravenous. Conditions: in vivo. Put shortly: (§4)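 ICR mice (n = 3) given a single intravenous injection at 1 mg/kg. Blood sampled at various time points and analyzed by LC−MS to derive t1/2, CL and Vss.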
Series [22] is described as follows: Clearance in ICR mouse at 1 mg/kg, iv by LC-MS analysis. The class given is ADME, organism-based. Set-up: dose 1 mg/kg, route intravenous. Particulars: in vivo. Put shortly:
as §4

Series [23] can be described thus: Volume of distribution at steady state in ICR mouse at 1 mg/kg, iv by LC-MS analysis. The class given is ADME, organism-based. Set-up: dose 1 mg/kg, route intravenous. Particulars: in vivo, read-out: Vdss. Put shortly: as §4
The target of series [24] is Cytoplasmic tyrosine-protein kinase BMX (Homo sapiens, UniProt P51813). Briefly: Inhibition of Bmx (unknown origin) after 1 hr by HTRF assay. Put shortly:
as §1

For series [25], the system named is Liver microsomes (Mus musculus). Briefly: Clearance in mouse liver microsomes by LC-MS/MS analysis.
The nature of series [26]: Plasma concentration in CB17 SCID mouse xenografted with human DOHH2 cells at 10 mg/kg, iv qd administered for 14 days measured at 2 hrs post last dose. It counts as ADME, organism-based, DOHH-2. Also noted: dose 10 mg/kg, route intravenous. The essentials: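 Female CB17/SCID mice were given 5 × 10⁶ DoHH2 cells subcutaneously. When tumours averaged ~167 mm³, mice were randomised into four groups (n = 6/group). Dosing was by tail-vein injection once daily for 14 consecutive days. Plasma compound levels were determined at 2 and 24 h after the final dose.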

The subject of the next series is Mus musculus. Briefly: Toxicity in CB17 SCID mouse xenografted with human DOHH2 cells assessed as body weight fluctuations at 10 mg/kg, iv qd administered for 14 days measured over 14 days of compound treatment. It counts as organism-based, DOHH-2. Set-up: dose 10 mg/kg, route intravenous. Conditions: in vivo, 336 h. The essentials:
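Female CB17/SCID mice carried subcutaneous DoHH2 xenografts (5 × 10⁶ cells injected), randomised at ~167 mm³ mean tumour volume into four groups (n = 6/group). Compound was given intravenously via the tail vein once daily for 14 consecutive days. Body weights were tracked over time throughout the study.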

Series [27] concerns the target T2, Epidermal growth factor receptor. Conditions: 5 nM.

T1 sequence (Q06187 whole entry): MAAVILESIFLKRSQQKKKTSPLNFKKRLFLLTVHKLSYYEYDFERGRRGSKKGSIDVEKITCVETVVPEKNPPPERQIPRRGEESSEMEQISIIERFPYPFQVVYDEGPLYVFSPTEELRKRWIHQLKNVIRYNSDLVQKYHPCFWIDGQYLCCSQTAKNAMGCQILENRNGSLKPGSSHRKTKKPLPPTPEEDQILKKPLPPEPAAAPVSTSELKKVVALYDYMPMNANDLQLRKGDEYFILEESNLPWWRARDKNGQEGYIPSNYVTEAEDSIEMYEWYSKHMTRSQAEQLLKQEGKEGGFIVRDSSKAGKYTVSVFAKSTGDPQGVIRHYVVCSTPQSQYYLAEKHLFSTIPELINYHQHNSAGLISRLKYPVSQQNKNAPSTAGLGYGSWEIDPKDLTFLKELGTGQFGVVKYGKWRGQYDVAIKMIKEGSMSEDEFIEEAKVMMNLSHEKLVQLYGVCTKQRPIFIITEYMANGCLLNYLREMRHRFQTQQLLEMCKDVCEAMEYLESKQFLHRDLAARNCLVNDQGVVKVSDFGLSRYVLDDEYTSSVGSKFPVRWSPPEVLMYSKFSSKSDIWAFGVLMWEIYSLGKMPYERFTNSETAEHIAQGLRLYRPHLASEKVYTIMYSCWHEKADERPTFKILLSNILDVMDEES
T2 sequence (P00533 whole entry): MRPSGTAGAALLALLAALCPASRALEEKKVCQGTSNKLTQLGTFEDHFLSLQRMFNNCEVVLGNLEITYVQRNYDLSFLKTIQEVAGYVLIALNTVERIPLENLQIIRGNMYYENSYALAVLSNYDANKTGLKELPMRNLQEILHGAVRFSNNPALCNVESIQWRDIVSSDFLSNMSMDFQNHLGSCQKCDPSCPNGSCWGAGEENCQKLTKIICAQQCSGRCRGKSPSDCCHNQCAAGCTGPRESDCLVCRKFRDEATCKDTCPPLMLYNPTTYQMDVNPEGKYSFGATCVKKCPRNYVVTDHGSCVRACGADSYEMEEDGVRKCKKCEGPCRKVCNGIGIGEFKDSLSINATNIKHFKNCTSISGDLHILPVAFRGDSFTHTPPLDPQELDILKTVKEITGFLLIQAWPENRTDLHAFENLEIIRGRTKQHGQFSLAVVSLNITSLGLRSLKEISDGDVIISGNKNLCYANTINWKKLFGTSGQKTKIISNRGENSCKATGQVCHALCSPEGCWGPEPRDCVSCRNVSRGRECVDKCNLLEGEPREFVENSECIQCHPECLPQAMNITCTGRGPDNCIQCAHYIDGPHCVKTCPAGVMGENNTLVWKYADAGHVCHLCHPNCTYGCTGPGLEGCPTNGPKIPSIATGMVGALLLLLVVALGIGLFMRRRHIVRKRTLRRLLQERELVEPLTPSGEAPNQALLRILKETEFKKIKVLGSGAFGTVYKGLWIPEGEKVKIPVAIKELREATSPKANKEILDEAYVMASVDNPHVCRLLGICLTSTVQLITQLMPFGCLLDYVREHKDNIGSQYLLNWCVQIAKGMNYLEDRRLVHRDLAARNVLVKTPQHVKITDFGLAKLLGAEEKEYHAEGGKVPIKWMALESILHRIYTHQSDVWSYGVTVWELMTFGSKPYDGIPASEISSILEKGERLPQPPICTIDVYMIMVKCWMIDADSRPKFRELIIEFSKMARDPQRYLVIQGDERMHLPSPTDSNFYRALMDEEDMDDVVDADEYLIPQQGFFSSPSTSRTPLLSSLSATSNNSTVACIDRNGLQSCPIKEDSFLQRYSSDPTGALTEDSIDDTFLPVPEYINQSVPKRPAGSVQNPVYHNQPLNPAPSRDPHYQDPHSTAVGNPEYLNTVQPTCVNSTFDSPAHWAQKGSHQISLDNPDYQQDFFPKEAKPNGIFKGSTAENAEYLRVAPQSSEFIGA
Sequence of Tyrosine-protein kinase Blk (P51451 whole entry): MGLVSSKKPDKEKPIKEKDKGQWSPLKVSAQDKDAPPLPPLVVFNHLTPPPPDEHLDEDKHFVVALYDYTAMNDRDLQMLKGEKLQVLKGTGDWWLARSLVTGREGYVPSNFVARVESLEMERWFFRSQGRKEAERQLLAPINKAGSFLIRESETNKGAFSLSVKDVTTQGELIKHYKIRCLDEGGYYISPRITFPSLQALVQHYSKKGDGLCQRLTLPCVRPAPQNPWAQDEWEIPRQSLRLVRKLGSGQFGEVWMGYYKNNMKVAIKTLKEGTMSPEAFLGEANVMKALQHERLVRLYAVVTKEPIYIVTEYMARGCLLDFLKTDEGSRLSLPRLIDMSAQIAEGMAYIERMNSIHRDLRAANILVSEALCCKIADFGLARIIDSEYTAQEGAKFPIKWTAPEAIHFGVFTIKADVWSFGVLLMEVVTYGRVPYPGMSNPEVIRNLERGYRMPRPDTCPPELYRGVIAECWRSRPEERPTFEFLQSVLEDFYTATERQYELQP
Sequence of Receptor tyrosine-protein kinase erbB-4 (Q15303 whole entry): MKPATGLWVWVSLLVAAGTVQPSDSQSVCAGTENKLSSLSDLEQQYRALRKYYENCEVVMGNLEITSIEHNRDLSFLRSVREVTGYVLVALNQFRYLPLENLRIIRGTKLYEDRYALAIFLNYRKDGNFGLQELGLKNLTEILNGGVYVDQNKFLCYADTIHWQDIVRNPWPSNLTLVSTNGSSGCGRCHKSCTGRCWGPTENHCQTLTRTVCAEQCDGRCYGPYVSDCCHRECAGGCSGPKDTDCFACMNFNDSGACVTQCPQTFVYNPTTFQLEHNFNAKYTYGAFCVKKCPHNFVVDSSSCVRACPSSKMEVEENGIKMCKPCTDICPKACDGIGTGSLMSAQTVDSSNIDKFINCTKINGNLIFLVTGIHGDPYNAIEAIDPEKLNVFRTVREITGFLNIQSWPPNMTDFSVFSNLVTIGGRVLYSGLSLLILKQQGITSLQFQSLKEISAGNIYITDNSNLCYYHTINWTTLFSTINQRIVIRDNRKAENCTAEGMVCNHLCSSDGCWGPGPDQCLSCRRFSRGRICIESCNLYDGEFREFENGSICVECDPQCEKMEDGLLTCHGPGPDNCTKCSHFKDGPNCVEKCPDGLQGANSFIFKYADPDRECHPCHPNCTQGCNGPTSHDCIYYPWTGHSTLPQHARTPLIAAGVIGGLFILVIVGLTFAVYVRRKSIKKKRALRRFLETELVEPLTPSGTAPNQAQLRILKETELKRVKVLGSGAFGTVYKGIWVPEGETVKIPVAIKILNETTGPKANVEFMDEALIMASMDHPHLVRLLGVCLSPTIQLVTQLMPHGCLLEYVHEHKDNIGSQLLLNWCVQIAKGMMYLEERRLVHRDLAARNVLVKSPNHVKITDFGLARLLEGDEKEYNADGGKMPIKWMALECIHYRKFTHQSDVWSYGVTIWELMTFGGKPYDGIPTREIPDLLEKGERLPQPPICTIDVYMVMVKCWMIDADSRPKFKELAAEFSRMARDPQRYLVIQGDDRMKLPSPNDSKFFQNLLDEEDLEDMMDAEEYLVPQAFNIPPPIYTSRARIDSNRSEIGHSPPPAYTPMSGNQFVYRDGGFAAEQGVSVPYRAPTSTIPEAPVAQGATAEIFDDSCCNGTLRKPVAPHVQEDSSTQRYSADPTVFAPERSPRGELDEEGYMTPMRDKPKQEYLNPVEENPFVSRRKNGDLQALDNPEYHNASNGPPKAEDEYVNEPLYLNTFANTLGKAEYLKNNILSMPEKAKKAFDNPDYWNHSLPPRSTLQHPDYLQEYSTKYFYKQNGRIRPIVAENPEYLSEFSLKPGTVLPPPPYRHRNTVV
Sequence of Tyrosine-protein kinase ITK/TSK (Q08881 whole entry): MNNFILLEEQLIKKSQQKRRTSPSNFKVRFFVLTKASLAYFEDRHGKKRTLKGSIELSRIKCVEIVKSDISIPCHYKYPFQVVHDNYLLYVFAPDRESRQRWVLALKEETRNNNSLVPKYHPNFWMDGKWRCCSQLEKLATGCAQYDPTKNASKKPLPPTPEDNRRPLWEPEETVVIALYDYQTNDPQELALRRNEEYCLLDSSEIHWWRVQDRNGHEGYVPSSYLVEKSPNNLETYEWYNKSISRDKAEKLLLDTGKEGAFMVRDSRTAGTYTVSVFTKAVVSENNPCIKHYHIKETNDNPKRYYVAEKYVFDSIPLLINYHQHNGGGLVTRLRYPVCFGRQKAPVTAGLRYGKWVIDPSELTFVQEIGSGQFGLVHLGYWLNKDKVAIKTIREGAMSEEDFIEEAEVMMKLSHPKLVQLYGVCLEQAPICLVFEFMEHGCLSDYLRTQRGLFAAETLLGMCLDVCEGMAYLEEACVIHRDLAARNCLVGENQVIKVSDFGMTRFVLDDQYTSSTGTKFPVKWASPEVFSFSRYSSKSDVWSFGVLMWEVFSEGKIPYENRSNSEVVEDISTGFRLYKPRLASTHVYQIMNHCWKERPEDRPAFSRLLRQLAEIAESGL
Sequence of Tyrosine-protein kinase Tec (P42680 whole entry): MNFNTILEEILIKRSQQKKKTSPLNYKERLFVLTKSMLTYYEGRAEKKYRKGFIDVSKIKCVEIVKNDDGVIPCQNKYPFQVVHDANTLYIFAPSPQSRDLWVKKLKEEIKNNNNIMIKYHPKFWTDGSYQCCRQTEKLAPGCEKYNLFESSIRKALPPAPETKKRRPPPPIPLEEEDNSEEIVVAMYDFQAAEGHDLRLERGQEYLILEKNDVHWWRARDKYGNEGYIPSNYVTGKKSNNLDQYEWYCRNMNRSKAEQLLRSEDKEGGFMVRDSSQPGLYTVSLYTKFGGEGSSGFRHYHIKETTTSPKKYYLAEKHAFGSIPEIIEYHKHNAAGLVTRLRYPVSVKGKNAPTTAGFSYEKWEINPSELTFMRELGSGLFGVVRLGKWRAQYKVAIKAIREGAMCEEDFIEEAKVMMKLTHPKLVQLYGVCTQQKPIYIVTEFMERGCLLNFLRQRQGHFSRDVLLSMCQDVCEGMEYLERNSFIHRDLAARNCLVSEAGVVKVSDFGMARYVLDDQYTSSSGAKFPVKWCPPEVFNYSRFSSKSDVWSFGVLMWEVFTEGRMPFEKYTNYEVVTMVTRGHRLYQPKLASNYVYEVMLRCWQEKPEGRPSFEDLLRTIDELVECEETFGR

For `CCC(=O)Nc1cccc(Nc2ncc(NC(=O)c3cc(NC(=O)c4cccc(C(F)(F)F)c4)ccc3C)cn2)c1`, the inhibition result in series [1] was “inactive”. This molecule also came in with an IC50 in series [2] of 15 nM.
Take `C=CC(=O)NCC(=O)Nc1cccc(Nc2ncc(NC(=O)c3cc(NC(=O)c4cccc(C(F)(F)F)c4)ccc3C)cn2)c1`: the IC50 in series [3] is 7 nM; in series [4], 4.2 nM; in series [5] it was 7 nM; in series [6], 3.3 nM; in series [7] it was over 30000 nM; in series [8] it was 6370 nM. Also, the IC50 in series [9] was 1.4 nM; in [10] it was 6.3 nM; in [12], 13 nM; in [13] it was 13 nM; in series [24], 0.71 nM; in series [2], under 4.4 nM. Also, in series [11], the outcome was Active. For the same molecule, the inhibition entry in [1] is “Active”. Moreover, the GI50 in series [14] (Homo sapiens, DOHH-2, 72 h) came out at 40 nM; in series [15] (Homo sapiens, Pfeiffer, 72 h), 8 nM; in [16] (Homo sapiens, SU-DHL-6, 72 h) it was 43 nM; with WSU-NHL, 29 nM. For the same molecule, in series [17], the solubility worked out at 2.23 µM (≈ 1.38 µg/mL). Besides, in series [18], the remaining at 24 h, 1 µM came out at 99%. Also, the half-life in series [19] is 35.4 min; in series [21] it was 36 min. Further, the microsomal CLint in series [20] is 28.1 µL/min/mg. Also, the clearance in series [22] was 11.5 mL/min/kg. Besides, the Vd in series [23] amounted to 0.13 L/kg. In [25], this molecule yielded a CLH of 49.8 mL/min/kg.
Turning to `Nc1cccc(Nc2ncc(NC(=O)c3cccc(C(=O)Nc4cccc(C(F)(F)F)c4)c3)cn2)c1`, the IC50 in series [2] was 45 nM.
Still for that read-out and setting: next, `Nc1cccc(Nc2ncc(NC(=O)c3cc(NC(=O)c4cccc(C(F)(F)F)c4)ccc3F)cn2)c1`: 47 nM.
Still for that read-out and setting: as for `CCC(=O)N(C(=O)CC)c1cccc(Nc2ncc(NC(=O)c3cc(NC(=O)c4cccc(C(F)(F)F)c4)ccc3C)cn2)c1`, the figure is 1410 nM; as for `Cc1ccc(NC(=O)c2cccc(C(F)(F)F)c2)cc1C(=O)Nc1cnc(Nc2cccc(NC(=O)/C=C/CN(C)C)c2)nc1`, 15 nM.
For `C=CC(=O)N1CCC[C@@H](n2nc(-c3ccc(Oc4ccccc4)cc3)c3c(N)ncnc32)C1` [IBRUTINIB], the GI50 in series [14] worked out at 410 nM; in series [15], 2 nM; in [16], 580 nM. Further, in series [26], the concentration at 2 h was 479 ng/mL. Besides, the Activity result in the series with Mus musculus is given as “Non-toxic”. In addition, the inhibition entry in series [27] was “Active”.
As for `Cc1ccc(NC(=O)C2CC2)cc1C(=O)Nc1cnc(Nc2cccc(N)c2)nc1`, in [2], the IC50 is 4950 nM.

One may read the IC50 as the concentration needed to halve the response being measured. What is called GI50 is the concentration that inhibits growth by half. Usually solubility stands for the dissolved amount per volume that the medium holds. Low readings indicate a poorly soluble substance, high ones a readily soluble substance. One may read the half-life as the time in which the quantity being followed falls by half. Read a low half-life as fast loss. What is called clearance is a measure of how efficiently the substance is removed, as volume per time. A higher clearance goes with a high capacity for elimination.
